Data set [1] relates to Schistosoma japonicum. As to the kind of experiment: Antischistosomal activity against Schistosoma japonicum infected mouse assessed as reduction in number of worms at 50 mg/kg, po single dose. The class given is functional.
Data set [2] relates to Schistosoma japonicum. Kind of data set: Antischistosomal activity against Schistosoma japonicum infected mouse assessed as reduction in number of worms at 125 mg/kg, po single dose. It counts as functional.
Data set [3] deals with Schistosoma japonicum. As to the kind of experiment: Antischistosomal activity against Schistosoma japonicum infected mouse assessed as reduction in number of worms at 250 mg/kg, po single dose. The class given is functional.
Data set [4] concerns Schistosoma japonicum. As to the kind of experiment: Antischistosomal activity against Schistosoma japonicum infected mouse assessed as reduction in number of worms at 500 mg/kg, po single dose. The class given is functional.
Data set [5] relates to Schistosoma japonicum. Kind of data set: Antischistosomal activity against Schistosoma japonicum infected mouse assessed as mouse with parasital cures at 50 mg/kg, po single dose. The class given is functional.
The subject of data set [6] is Schistosoma japonicum. As to the kind of experiment: Antischistosomal activity against Schistosoma japonicum infected mouse assessed as mouse with parasital cures at 125 mg/kg, po single dose. It counts as functional.
For data set [7], the system named is Schistosoma japonicum. As to the kind of experiment: Antischistosomal activity against Schistosoma japonicum infected mouse assessed as mouse with parasital cures at 250 mg/kg, po single dose. It counts as functional.
Data set [8] concerns Schistosoma japonicum. As to the kind of experiment: Antischistosomal activity against Schistosoma japonicum infected mouse assessed as mouse with parasital cures at 500 mg/kg, po single dose. The class given is functional.
For data set [9], the system named is Salmonella typhimurium. Kind of data set: Mutagenic activity in Salmonella typhimurium TA-100 at 17 nmol/plate by Ames test. The note with it: salmonella enterica subsp. enterica serovar typhimurium. The class given is toxicity, organism-based. Put shortly: (§1)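 Ames plate-incorporation assay in Salmonella typhimurium TA-98 or TA-100 without rat liver S9. Compound was dissolved in Me2SO, with final Me2SO held at 0.1 mL per 15 mL medium on every plate, controls included. The top level tested was near that giving 10% growth inhibition. Read-out was revertant count in excess of solvent controls.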
A general note: The Ames test uses bacterial strains that need an amino acid and regain growth without it when mutated back.

Data set [10] has as its system Salmonella typhimurium. Kind of data set: Mutagenic activity in Salmonella typhimurium TA-100 at 60 nmol/plate by Ames test. It counts as toxicity, organism-based. The note with it: salmonella enterica subsp. enterica serovar typhimurium. In a few lines: as §1
Data set [11] relates to Salmonella typhimurium. As to the kind of experiment: Mutagenic activity in Salmonella typhimurium TA-100 at 17 nmol/plate by Ames test in presence of rat liver microsomes S9 fraction. The note with it: salmonella enterica subsp. enterica serovar typhimurium. The class given is toxicity, organism-based. Put shortly: (§2)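 Ames plate-incorporation assay in Salmonella typhimurium TA-98 or TA-100 with rat liver microsomal S9 fraction. Compound was dissolved in Me2SO, with final Me2SO held at 0.1 mL per 15 mL medium on every plate, controls included. The top level tested was near that giving 10% growth inhibition. Read-out was revertant count in excess of solvent controls.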

Data set [12] relates to Salmonella typhimurium. As to the kind of experiment: Mutagenic activity in Salmonella typhimurium TA-100 at 60 nmol/plate by Ames test in presence of rat liver microsomes S9 fraction. It counts as toxicity, organism-based. The note with it: salmonella enterica subsp. enterica serovar typhimurium. Put shortly:
as §2

In data set [13] the test system is Salmonella typhimurium. Kind of data set: Mutagenic activity in Salmonella typhimurium TA-98 at 17 nmol/plate by Ames test. The note with it: salmonella enterica subsp. enterica serovar typhimurium. It counts as toxicity, organism-based. Put shortly:
as §1

Data set [14] deals with Salmonella typhimurium. Kind of data set: Mutagenic activity in Salmonella typhimurium TA-98 at 60 nmol/plate by Ames test. The class given is toxicity, organism-based. The note with it: salmonella enterica subsp. enterica serovar typhimurium. In a few lines:
as §1

The test system of data set [15] is Salmonella typhimurium. As to the kind of experiment: Mutagenic activity in Salmonella typhimurium TA-98 at 17 nmol/plate by Ames test in presence of rat liver microsomes S9 fraction. The class given is toxicity, organism-based. The note with it: salmonella enterica subsp. enterica serovar typhimurium. In a few lines: as §2
The test system of data set [16] is Salmonella typhimurium. Kind of data set: Mutagenic activity in Salmonella typhimurium TA-98 at 60 nmol/plate by Ames test in presence of rat liver microsomes S9 fraction. It counts as toxicity, organism-based. The note with it: salmonella enterica subsp. enterica serovar typhimurium. In a few lines:
as §2

Data set [17] deals with Schistosoma japonicum. As to the kind of experiment: Antischistosomal activity against Schistosoma japonicum infected mouse assessed as reduction in number of worms at 5 mg/kg, po single dose. The class given is functional.
The test system of data set [18] is Schistosoma japonicum. As to the kind of experiment: Antischistosomal activity against Schistosoma japonicum infected mouse assessed as reduction in number of worms at 7 mg/kg, po single dose. The class given is functional.
The subject of data set [19] is Schistosoma japonicum. As to the kind of experiment: Antischistosomal activity against Schistosoma japonicum infected mouse assessed as reduction in number of worms at 10 mg/kg, po single dose. It counts as functional.
The test system of data set [20] is Schistosoma japonicum. As to the kind of experiment: Antischistosomal activity against Schistosoma japonicum infected mouse assessed as reduction in number of worms at 20 mg/kg, po single dose. It counts as functional.
The subject of data set [21] is Schistosoma japonicum. Kind of data set: Antischistosomal activity against Schistosoma japonicum infected mouse assessed as mouse with parasital cures at 5 mg/kg, po single dose. It counts as functional.
Data set [22] relates to Schistosoma japonicum. As to the kind of experiment: Antischistosomal activity against Schistosoma japonicum infected mouse assessed as mouse with parasital cures at 7 mg/kg, po single dose. It counts as functional.
Data set [23] has as its system Schistosoma japonicum. As to the kind of experiment: Antischistosomal activity against Schistosoma japonicum infected mouse assessed as mouse with parasital cures at 10 mg/kg, po single dose. It counts as functional.
The subject of data set [24] is Schistosoma japonicum. As to the kind of experiment: Antischistosomal activity against Schistosoma japonicum infected mouse assessed as mouse with parasital cures at 20 mg/kg, po single dose. The class given is functional.
For data set [25], the system named is Salmonella typhimurium. As to the kind of experiment: Mutagenic activity in Salmonella typhimurium TA-100 at 5 nmol/plate by Ames test. The class given is toxicity, organism-based. The note with it: salmonella enterica subsp. enterica serovar typhimurium.
For data set [26], the system named is Salmonella typhimurium. As to the kind of experiment: Mutagenic activity in Salmonella typhimurium TA-100 at 16 nmol/plate by Ames test. The note with it: salmonella enterica subsp. enterica serovar typhimurium. It counts as toxicity, organism-based.
In data set [27] the test system is Salmonella typhimurium. As to the kind of experiment: Mutagenic activity in Salmonella typhimurium TA-100 at 53 nmol/plate by Ames test. The note with it: salmonella enterica subsp. enterica serovar typhimurium. It counts as toxicity, organism-based.
Data set [28] concerns Salmonella typhimurium. Kind of data set: Mutagenic activity in Salmonella typhimurium TA-100 at 158 nmol/plate by Ames test. The class given is toxicity, organism-based. The note with it: salmonella enterica subsp. enterica serovar typhimurium.
Data set [29] has as its system Salmonella typhimurium. Kind of data set: Mutagenic activity in Salmonella typhimurium TA-100 at 5 nmol/plate by Ames test in presence of rat liver microsomes S9 fraction. It counts as toxicity, organism-based. The note with it: salmonella enterica subsp. enterica serovar typhimurium.
The subject of data set [30] is Salmonella typhimurium. As to the kind of experiment: Mutagenic activity in Salmonella typhimurium TA-100 at 16 nmol/plate by Ames test in presence of rat liver microsomes S9 fraction. It counts as toxicity, organism-based. The note with it: salmonella enterica subsp. enterica serovar typhimurium.
Data set [31] deals with Salmonella typhimurium. Kind of data set: Mutagenic activity in Salmonella typhimurium TA-100 at 53 nmol/plate by Ames test in presence of rat liver microsomes S9 fraction. It counts as toxicity, organism-based. The note with it: salmonella enterica subsp. enterica serovar typhimurium.
Data set [32] has as its system Salmonella typhimurium. As to the kind of experiment: Mutagenic activity in Salmonella typhimurium TA-100 at 158 nmol/plate by Ames test in presence of rat liver microsomes S9 fraction. It counts as toxicity, organism-based. The note with it: salmonella enterica subsp. enterica serovar typhimurium.
Data set [33] deals with Salmonella typhimurium. As to the kind of experiment: Mutagenic activity in Salmonella typhimurium TA-98 at 5 nmol/plate by Ames test. The class given is toxicity, organism-based. The note with it: salmonella enterica subsp. enterica serovar typhimurium.
Data set [34] has as its system Salmonella typhimurium. Kind of data set: Mutagenic activity in Salmonella typhimurium TA-98 at 16 nmol/plate by Ames test. The note with it: salmonella enterica subsp. enterica serovar typhimurium. The class given is toxicity, organism-based.
The subject of data set [35] is Salmonella typhimurium. As to the kind of experiment: Mutagenic activity in Salmonella typhimurium TA-98 at 53 nmol/plate by Ames test. The class given is toxicity, organism-based. The note with it: salmonella enterica subsp. enterica serovar typhimurium.
For data set [36], the system named is Salmonella typhimurium. Kind of data set: Mutagenic activity in Salmonella typhimurium TA-98 at 158 nmol/plate by Ames test. The class given is toxicity, organism-based. The note with it: salmonella enterica subsp. enterica serovar typhimurium.
The test system of data set [37] is Salmonella typhimurium. Kind of data set: Mutagenic activity in Salmonella typhimurium TA-98 at 5 nmol/plate by Ames test in presence of rat liver microsomes S9 fraction. It counts as toxicity, organism-based. The note with it: salmonella enterica subsp. enterica serovar typhimurium.
Data set [38] relates to Salmonella typhimurium. Kind of data set: Mutagenic activity in Salmonella typhimurium TA-98 at 16 nmol/plate by Ames test in presence of rat liver microsomes S9 fraction. The class given is toxicity, organism-based. The note with it: salmonella enterica subsp. enterica serovar typhimurium.
Data set [39] has as its system Salmonella typhimurium. Kind of data set: Mutagenic activity in Salmonella typhimurium TA-98 at 53 nmol/plate by Ames test in presence of rat liver microsomes S9 fraction. It counts as toxicity, organism-based. The note with it: salmonella enterica subsp. enterica serovar typhimurium.
The test system of data set [40] is Salmonella typhimurium. Kind of data set: Mutagenic activity in Salmonella typhimurium TA-98 at 158 nmol/plate by Ames test in presence of rat liver microsomes S9 fraction. It counts as toxicity, organism-based. The note with it: salmonella enterica subsp. enterica serovar typhimurium.

Each structure is given as a SMILES string.

As usually defined, the inhibition in vivo is the percentage by which the read-out fell short of the control. Regarding `O=C=Nc1ccc(Nc2ccc([N+](=O)[O-])cc2)cc1`, in the data set on Schistosoma japonicum [1], the inhibition in vivo at 50 mg/kg is 0%. The inhibition in vivo at 125 mg/kg with Schistosoma japonicum [2] is 0%. In addition, the inhibition in vivo at 250 mg/kg in the data set on Schistosoma japonicum [3] was 0%. For the same compound, the inhibition in vivo at 500 mg/kg in the data set with Schistosoma japonicum [4] came out at 0%. Also, the Activity in the data set on Schistosoma japonicum [5] is 0%; with Schistosoma japonicum [6] it was 0%; in the data set with Schistosoma japonicum [7] it was 0%; in the data set on Schistosoma japonicum [8], 0%; in the data set on Salmonella typhimurium [9], “Toxic”; in the data set on Salmonella typhimurium [10] it was “Toxic”. Further, the Activity result with Salmonella typhimurium [11], in the data set on Salmonella typhimurium [12], in the data set on Salmonella typhimurium [13], in the data set on Salmonella typhimurium [14], in the data set on Salmonella typhimurium [15] and in the data set with Salmonella typhimurium [16] was “Toxic” each time.

For `O=[N+]([O-])c1ccc(Nc2ccc(N=C=S)cc2)cc1` [AMOSCANATE], the inhibition in vivo at 5 mg/kg in the data set with Schistosoma japonicum [17] is 68%. For the same compound, the inhibition in vivo at 7 mg/kg in the data set with Schistosoma japonicum [18] was found to be 82%. Moreover, in the data set on Schistosoma japonicum [19], the inhibition in vivo at 10 mg/kg was found to be 99%. For the same compound, the inhibition in vivo at 20 mg/kg with Schistosoma japonicum [20] was 100%. The Activity with Schistosoma japonicum [21] is 14%; with Schistosoma japonicum [22] it was 25%; with Schistosoma japonicum [23], 92%; in the data set on Schistosoma japonicum [24] it was 100%; in the data set with Salmonella typhimurium [25] it was “Non-toxic”; with Salmonella typhimurium [26], “Non-toxic”. Also, the Activity entry with Salmonella typhimurium [27], in the data set with Salmonella typhimurium [28], in the data set with Salmonella typhimurium [29], with Salmonella typhimurium [30], in the data set on Salmonella typhimurium [31] and in the data set on Salmonella typhimurium [32] was “Non-toxic” in each case. Besides, the Activity entry with Salmonella typhimurium [33], in the data set on Salmonella typhimurium [34], in the data set with Salmonella typhimurium [35], in the data set on Salmonella typhimurium [36], with Salmonella typhimurium [37] and with Salmonella typhimurium [38] was “Non-toxic” in each case. In addition, the Activity result in the data set with Salmonella typhimurium [39] and in the data set on Salmonella typhimurium [40] was “Non-toxic” in each case.

The values above are taken from ChEMBL document CHEMBL3244237, “Differences in antischistosomal and mutagenic properties between an isothiocyano- and an isocyanonitrodiphenylamine” (J Med Chem, 1977).
